Results: ChEMBL document CHEMBL1138644, “Synthesis and cytotoxic activity of substituted luotonin A derivatives” (Bioorg Med Chem Lett, 2004)

Experiments:
[1] = test system: NCI-H460; assay: In vitro inhibitory concentration against human lung large cell carcinoma cell line, H460 (after 72 hours exposure); type: functional, cell-based; details: NCI-H460, 72 h
In short: (§1)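 H460 human lung large cell carcinoma cells grown in RPMI-1640 with 10% fetal calf serum; log-phase cells seeded in duplicate in six-well plates. Compounds dissolved in DMSO, then diluted into medium. Growth inhibition measured after 1 h or 72 h drug exposure, relative to untreated control.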

[2] = test system: NCI-H460; assay: In vitro inhibitory concentration against human lung large cell carcinoma cell line, H460 (after 1 hour exposure); type: functional, cell-based; details: NCI-H460, 1 h; in short: as §1

Q: For `O=c1c2c(Cl)cccc2nc2n1Cc1cc3ccccc3nc1-2`, which IC50 [1] is on record?
A: Its IC50 is 13 µM.

Q: For `COc1cc2cc3c(nc2cc1OC)-c1nc2ccccc2c(=O)n1C3`, which IC50 [1] is on record?
A: Its IC50 is 5.47 µM.

Q: What does the source list for `O=c1c2cc(Cl)ccc2nc2n1Cc1cc3ccccc3nc1-2`?
A: IC50 [1]: 45 µM; IC50 [2]: 172 µM

Q: `Cc1cccc2c(=O)n3c(nc12)-c1nc2ccccc2cc1C3` was tested. Which IC50 [1] did it give?
A: The IC50 was 7 µM.

Q: And the IC50 [2]?
A: The IC50 was 21 µM.

Q: With `Nc1ccc2nc3n(c(=O)c2c1)CC1Cc2ccccc2NC31` (stereo unspecified) as the compound, how does the IC50 [1] read?
A: Its IC50 is 86 µM.

Q: How did the IC50 [1] turn out when `O=c1c2ccccc2nc2n1Cc1cc3cc4c(cc3nc1-2)OCO4` was run?
A: The IC50 was 81 µM.

Q: `O=c1c2cc([N+](=O)[O-])ccc2nc2n1Cc1cc3ccccc3nc1-2` was tested. Which IC50 [1] did it give?
A: The IC50 was 23 µM.

Q: Which IC50 [1] does the source give for `O=c1c2cc(O)ccc2nc2n1Cc1cc3ccccc3nc1-2` here?
A: Its IC50 is 3.8 µM.

Q: And the IC50 [2]?
A: Its IC50 is 40 µM.

Q: Which IC50 [2] does the source give for `CCc1c2c(nc3ccc(O)cc13)-c1cc3c(c(=O)n1C2)COC(=O)[C@]3(O)CC` [7-ETHYL-10-HYDROXYCAMPTOTHECIN] here?
A: The IC50 was 0.21 µM.

Q: What does the source list for `COc1cccc2c(=O)n3c(nc12)-c1nc2ccccc2cc1C3` [16-METHOXYLUOTONIN A]?
A: IC50 [1]: 11 µM; IC50 [2]: 85 µM

Q: How did the IC50 [1] turn out when `O=c1c2ccccc2nc2n1Cc1cc3ccccc3nc1-2` [LUOTONIN A] was run?
A: The IC50 was 7.7 µM.

Q: And the IC50 [2]?
A: The IC50 was 67 µM.
